An excerpt weighted towards active compounds, which were near 0.77% of everything screened.
hIAP inh = human IAP inhibitors, primary screen, biochemical, luminescence, uHTS | Intestinal-type alkaline phosphatase (Homo sapiens), P09923 | purified IAP, CDP-Star luminescence, 30 min | inhibition, % at 10 µM | 330,000 tested, 0.12% active | AID 2544, 2010;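 active means inhibition reaching a set limit with compound at 10 µM in the primary screen, cut at about 35% in these data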;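 further: plate controls were DMSO wells with enzyme for no effect and no-enzyme buffer wells for full effect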
Target sequence (P09923 whole entry, looked up): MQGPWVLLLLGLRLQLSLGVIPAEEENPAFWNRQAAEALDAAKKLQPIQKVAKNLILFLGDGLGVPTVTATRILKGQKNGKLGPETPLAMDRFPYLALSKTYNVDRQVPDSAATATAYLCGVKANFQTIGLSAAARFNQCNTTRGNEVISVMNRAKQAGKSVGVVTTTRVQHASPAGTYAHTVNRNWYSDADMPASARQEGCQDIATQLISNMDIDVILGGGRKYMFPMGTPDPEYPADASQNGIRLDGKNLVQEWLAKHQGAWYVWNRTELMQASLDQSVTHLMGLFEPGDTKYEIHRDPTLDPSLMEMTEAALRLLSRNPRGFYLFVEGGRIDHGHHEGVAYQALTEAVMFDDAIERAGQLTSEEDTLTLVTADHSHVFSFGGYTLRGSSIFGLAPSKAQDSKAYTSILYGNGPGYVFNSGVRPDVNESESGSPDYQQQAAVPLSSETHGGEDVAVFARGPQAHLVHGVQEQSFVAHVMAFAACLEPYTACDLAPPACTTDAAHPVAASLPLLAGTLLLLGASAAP
bIAP activator = bovine intestinal alkaline phosphatase activators, primary screen, biochemical, bovine IAP, CDP-star luminescence; alkaline phosphatase, intestinal [Bos taurus]; 200,000 tested, 0.17% active; purified bovine IAP, 30 min; active compounds read high; fold of DMSO-control signal, blank-subtracted; AID 1016, 2008; activation factor at 20 µM;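 active means activation factor of 2 or more at 20 µM, a signal rise over negative controls twice the positive control's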
mIAP inh = inhibitors of mouse IAP, primary screen, biochemical, luminescence, uHTS; 330,000 tested, 0.2% active; purified mouse IAP, CDP-Star luminescence, 30 min; inhibition, % at 10 µM;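 active means inhibition of at least 40% at 10 µM in the primary screen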;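 further: plate controls were DMSO with enzyme for no effect and no enzyme wells for full effect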
hIAP activ = human IAP activators, primary screen, biochemical, luminescence, uHTS; activation factor at 10 µM; Intestinal-type alkaline phosphatase (Homo sapiens), P09923; 330,000 tested, 0.16% active; purified human IAP, CDP-Star luminescence, 30 min; active compounds read high; 1 = vehicle-only enzyme, 0 = enzyme-free background; AID 2524, 2010;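 active means activation factor of the enzyme at least 2-fold when tested at 20 µM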
bIAP inh = bovine intestinal alkaline phosphatase inhibitors, primary screen, selectivity assay for TNAP inhibitor project, biochemical, bovine IAP, CDP-star luminescence; inhibition, % at 20 µM; alkaline phosphatase, intestinal [Bos taurus]; purified bovine IAP, 30 min; 190,000 tested, under 10 active;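 active means over 50% inhibition of intestinal alkaline phosphatase at 20 µM in the single-dose screen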
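System: Purified bovine intestinal alkaline phosphatase (IAP) enzyme | Input: IAP diluted 1/65,000,000 in the well | Also added: CDP-star chemiluminescent phosphatase substrate, 30 µM final | Dosing: 20 µM single dose | Times: Enzyme reaction for 30 min at room temperature | Detection: Luminescence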
mIAP act = activators of mouse IAP, primary screen, biochemical, luminescence, uHTS; intestinal alkaline phosphatase [Mus musculus]; muIAP, CDP-Star luminescence, 30 min; active compounds read high; 1 = vehicle-only enzyme signal, 0 = enzyme-free wells; activation factor at 10 µM; 330,000 tested, 0.24% active; AID 2805, 2010;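 active means activation factor of at least 2 at 20 µM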
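Assay system: mouse IAP enzyme; reagent: chemiluminescent substrate CDP-Star; dosing: test compounds delivered from DMSO solution; schedule: 30 min at room temperature; measured by: luminescence from enzymatic CDP-Star hydrolysis; controls: DMSO-only wells and no-enzyme negative control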
mIAP inh conf = inhibitors of mouse IAP, confirmation, biochemical, luminescence, single concentration; shares compounds with mIAP inh; purified mouse IAP, CDP-Star luminescence, 30 min; inhibition, % at 10 µM; 11,000 tested, 4.7% active;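 active means inhibition of at least 40% at 10 µM in either of the two replicates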;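 further: plate controls were DMSO wells with enzyme for no effect and buffer wells lacking enzyme for full effect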
Numbers without * were called inactive; · = no result shown.

SMILES	hIAP inh	bIAP activator	mIAP inh	hIAP activ	bIAP inh	mIAP act	mIAP inh conf
O=C(Nc1ccc(Cl)cc1)Nc1cc(S(=O)(=O)N2CCOCC2)ccc1N1CCCC1	-1	1.2	-191	1	-17	2.9*	-116
CCN(CC)c1ccc(S(=O)(=O)N2CCOCC2)cc1NC(=O)Nc1ccccc1	-5	·	-366	1	·	4.7*	-153
N#Cc1ccc(CN2CCN(C(=O)c3ccccc3)CC2)c(Cl)c1	-2	1	-11	1	0	1.1	·
CCN1/C(=C/C=C/c2oc3ccc(-c4ccccc4)cc3[n+]2CC)Oc2ccc(-c3ccccc3)cc21	-36	1.6	65*	1.4	-56	0.35	50*
c1coc(-c2nc(-c3ccco3)c(-c3ccco3)nc2-c2ccco2)c1	1	0.9	71*	0.99	6	0.29	84*
Cc1ccc(NC(=O)c2cc(-c3cc(Cl)ccc3O)n[nH]2)cc1C	-94	·	-3	1.9	·	1	·
O=C(NCc1csc2ccccc12)Nc1cc(Cl)cc(Cl)c1	4	·	-271	0.96	·	3.7*	-145
COc1cc(/C=C/C(=O)CC(=O)/C=C/c2ccc(O)c(OC)c2)ccc1O	·	1	58*	·	2	0.42	49*
C=CCn1c(=O)[nH]c2cc(C(=O)N3CC=C(c4ccccc4)CC3)ccc2c1=O	12	1.2	4	0.88	-20	0.96	·
CC(C)OC(=O)NCCOC(=O)Nc1cccc(Cl)c1	-9	0.9	-103	1.1	14	2*	-112
CCCNC(=O)C(Cc1ccccc1F)NC(=O)c1ccc(C#N)cc1 (configuration not stated)	-4	·	-5	1	·	1	·
O=C1c2ccccc2[C@@H]2C[C@@H](O)[C@H](Nc3ccccc3-c3ccccc3)CCN12	·	·	6	·	·	0.94	·
O=C(CSc1nnc(NC(=O)C2CC(=O)N(c3ccc(F)cc3)C2)s1)NC1CCCC1 (configuration not stated)	4	·	5	0.96	·	0.95	·
COc1ccc(C2CC(c3ccccc3F)=NN2c2ccc(S(N)(=O)=O)cc2)cc1 (configuration not stated)	·	·	-114	·	·	2.1*	-113
C#CCOCCOCCOCCNc1nc(N2CCN(C(=O)CCCCCCCCCCNC(=O)[C@H](CCCCN)n3cc(CCCC(=O)O)nn3)CC2)nc(N2CCN(C(=O)CCCCCCCCCCNC(=O)[C@H](CCCN=C(N)N)n3cc(C[C@@H](C)CC)nn3)CC2)n1	-2	·	-124	1	·	2.2*	-167
S=C(NCCc1ccccc1)NC1CCCCCC1	-1	0.5	-26	1	49	1.3	·
Cc1cccc(C(=O)NC2CCN(C(=O)NCc3ccccc3)CC2)c1	-9	·	-6	1.1	·	1.1	·
CN1CCN(NC(=O)Nc2cc(Cl)cc(Cl)c2)CC1	-21	·	-143	1.2	·	2.4*	-120
O=c1c2c(O)cc(O)cc2oc2c(O)ccc(O[C@H]3O[C@@H](CO)[C@H](O)[C@@H](O)[C@@H]3O)c12	0	·	10	1	·	0.91	·
O=C(CNC(=S)N(CCCN1CCOCC1)Cc1cccs1)NCCCN1CCOCC1	5	1.1	15	0.95	-10	0.85	·
CCOc1ccc(CNC(=O)C2CCN(c3nnc(C)c4c(C)n(-c5ccc(C)cc5)nc34)CC2)cc1	-47	·	14	1.5	·	0.86	·
O=C(Nc1ccc(F)c(Cl)c1)Nc1csc2ccccc12	8	·	-387	0.92	·	4.9*	-115
CCOc1ccccc1CN1CCNC(=O)C1CC(=O)NCCCn1cccn1 (configuration not stated)	-18	·	0	1.2	·	1	·
O=C(CSCc1c(Cl)cccc1Cl)Nc1ccc2c(c1)OCCO2	-23	1	-11	1.2	-2	1.1	·
Cc1ccc2nc(SC(C)C(=O)N3CCOCC3)[nH]c2c1 (configuration not stated)	-12	1	0	1.1	0	1	·
SMILES	hIAP inh	bIAP activator	mIAP inh	hIAP activ	bIAP inh	mIAP act	mIAP inh conf
COc1ccc(NC(=O)NC[C@@H]2CC[C@@H](Cc3ccc(-c4ccccc4)cc3)O2)cc1	·	·	-171	·	·	2.7*	-182
CSCC[C@H](NC(=O)C1CCN(S(=O)(=O)c2ccc(C)cc2C)CC1)c1nc2ccccc2[nH]1	0	·	-155	1	·	2.6*	-102
C/C(=N\NC(=O)CC#N)c1cc2ccc(O)cc2oc1=O	-4	0.7	43*	1	27	0.57	48*
Cc1nonc1C(=O)N/N=C/c1ccc([N+](=O)[O-])o1	-17	1.3	47*	1.2	-28	0.53	60*
CCS(=O)(=O)NCc1ccc2[nH]c3c(c2c1)CCCC3	-2	1	-8	1	-5	1.1	·
CCOc1ccc(CCNC(=O)c2cc(-c3ccccc3)c(N3CCOCC3)s2)cc1	-20	·	-222	1.2	·	3.2*	-110
CSc1ncccc1C(=O)OCC(=O)NC(C)CCc1ccccc1 (configuration not stated)	-5	·	3	1.1	·	0.97	·
Cn1c(=O)[nH]c2ccc([N+](=O)[O-])nc21	13	1.2	12	0.87	-18	0.88	·
O=C(N/N=C/c1ccc([N+](=O)[O-])o1)c1sc2ccccc2c1Cl	13	·	42*	0.87	·	0.58	54*
Cc1cc(=O)[nH]c(SCC(=O)N2CCCC(C)C2)n1 (configuration not stated)	3	·	-2	0.97	·	1	·
C[C@H](CO)N1C[C@H](C)[C@@H](CN(C)C(=O)Nc2ccccc2)Oc2ccc(NC(=O)Nc3ccc4c(c3)OCO4)cc2C1=O	-1	·	-202	1	·	3*	-117
Cc1c(Cl)cccc1NC(=S)NCCC(c1ccccc1)c1ccccc1	3	0.8	-312	0.97	16	4.1*	-375
Cc1cc(C)n(C(=O)CN2C(=O)CCC2=O)n1	-7	0.9	-4	1.1	14	1	·
O=C(CCNS(=O)(=O)c1ccccc1)NNC(=O)c1csc(N2CCOCC2)n1	-91	·	19	1.9	·	0.81	·
CCOC(=O)CNC(=O)c1ccc(Br)s1	7	·	-5	0.93	·	1.1	·
C#CCOCCOCCOCCNc1nc(N2CCN(C(=O)CCCCCCCCCCNC(=O)[C@H]([C@@H](C)CC)n3cc(CCCCCN)nn3)CC2)nc(N2CCN(C(=O)CCCCCCCCCCNC(=O)[C@H](CCCCN)n3cc(CCCC(=O)O)nn3)CC2)n1	-8	·	-142	1.1	·	2.4*	-222
Cc1cc(=O)n2[nH]cc(C(=O)O)c2n1	5	0.9	53*	0.95	9	0.47	58*
N#Cc1c(SCC(=O)Nc2nncs2)sc2c(O)cc(=O)[nH]c12	-4	·	57*	1	·	0.43	70*
COc1cccc(NC(=O)NC(C)C2CC3CCC2C3)c1 (configuration not stated)	6	1.1	-167	0.94	-9	2.7*	-97
